Experimental data: the M2OR odorant receptor database

Tests used:
Conditions in all cases: stereoisomer not certain
[1] = test system: O4F15 A272T
In short: (§1)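 Values were gathered from published papers (main text and supplementary material), with extra details requested from the original authors when needed, and checked for typos and inconsistencies. Each receptor–molecule pair is called responsive (active) if the original authors judged the measured signal statistically different from baseline, and non-responsive (inactive) otherwise. Assay methods varied by source, often transient mammalian cell-line luciferase assays. Recorded details include cell line, G-protein, co-transfected protein and tags.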

[2] = test system: O4F15 S149F
O4F15 S149F, sequence (as listed by the source, stated change not applied): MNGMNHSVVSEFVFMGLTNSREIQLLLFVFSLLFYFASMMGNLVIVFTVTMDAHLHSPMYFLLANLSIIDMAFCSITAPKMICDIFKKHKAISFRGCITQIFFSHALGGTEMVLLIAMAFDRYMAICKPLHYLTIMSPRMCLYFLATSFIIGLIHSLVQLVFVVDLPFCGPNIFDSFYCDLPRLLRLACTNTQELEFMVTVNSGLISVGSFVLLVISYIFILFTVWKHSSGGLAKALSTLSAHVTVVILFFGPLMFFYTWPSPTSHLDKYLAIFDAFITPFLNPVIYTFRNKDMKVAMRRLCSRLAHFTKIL
In short: as §1

[3] = test system: O4F17
In short: as §1
Target sequence in this assay (as listed by the source): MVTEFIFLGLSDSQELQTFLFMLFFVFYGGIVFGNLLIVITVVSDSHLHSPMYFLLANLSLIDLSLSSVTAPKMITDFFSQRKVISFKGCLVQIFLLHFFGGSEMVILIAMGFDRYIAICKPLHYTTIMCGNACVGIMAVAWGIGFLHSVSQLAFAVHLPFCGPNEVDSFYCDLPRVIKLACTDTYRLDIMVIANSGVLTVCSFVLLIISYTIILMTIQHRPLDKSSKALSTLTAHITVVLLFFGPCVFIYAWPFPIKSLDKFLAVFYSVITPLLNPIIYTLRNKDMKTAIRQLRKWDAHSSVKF

[4] = test system: O4F17; remark: listed apart in the source
In short: as §1
Target sequence in this assay (as listed by the source): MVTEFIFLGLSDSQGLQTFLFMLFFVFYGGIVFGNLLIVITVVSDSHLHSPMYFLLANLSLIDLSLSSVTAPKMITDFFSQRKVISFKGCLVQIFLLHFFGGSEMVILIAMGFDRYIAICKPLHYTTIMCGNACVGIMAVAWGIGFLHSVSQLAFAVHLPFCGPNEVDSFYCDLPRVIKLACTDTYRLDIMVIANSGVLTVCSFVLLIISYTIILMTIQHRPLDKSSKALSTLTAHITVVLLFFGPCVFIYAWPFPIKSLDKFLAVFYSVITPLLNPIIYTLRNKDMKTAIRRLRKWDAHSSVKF

[5] = test system: O4F21 F44L
O4F21 F44L, sequence (as listed by the source, stated change not applied): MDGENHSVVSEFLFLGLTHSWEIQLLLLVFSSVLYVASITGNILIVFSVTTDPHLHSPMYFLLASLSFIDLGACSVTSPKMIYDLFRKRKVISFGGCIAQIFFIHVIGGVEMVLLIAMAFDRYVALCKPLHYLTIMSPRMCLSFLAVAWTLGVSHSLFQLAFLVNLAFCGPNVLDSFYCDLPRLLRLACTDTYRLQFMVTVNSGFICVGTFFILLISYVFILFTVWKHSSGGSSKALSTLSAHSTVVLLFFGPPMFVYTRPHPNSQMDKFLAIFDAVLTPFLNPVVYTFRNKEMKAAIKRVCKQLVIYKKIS
In short: as §1

[6] = test system: O51A7 E8D
In short: as §1

[7] = test system: O51B2 C120R C209S P283S
In short: as §1

[8] = test system: O51B4 M147T
O51B4 M147T, sequence (as listed by the source, stated change not applied): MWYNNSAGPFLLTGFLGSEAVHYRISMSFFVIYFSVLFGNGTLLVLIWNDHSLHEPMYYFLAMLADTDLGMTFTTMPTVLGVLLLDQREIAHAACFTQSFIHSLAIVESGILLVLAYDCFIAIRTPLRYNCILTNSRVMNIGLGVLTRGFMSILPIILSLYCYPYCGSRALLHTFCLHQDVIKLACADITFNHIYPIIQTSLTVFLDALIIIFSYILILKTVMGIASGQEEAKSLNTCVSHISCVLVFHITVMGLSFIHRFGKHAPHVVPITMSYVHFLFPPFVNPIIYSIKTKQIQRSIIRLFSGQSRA
In short: as §1

[9] = test system: O51B4
O51B4, sequence (as listed by the source): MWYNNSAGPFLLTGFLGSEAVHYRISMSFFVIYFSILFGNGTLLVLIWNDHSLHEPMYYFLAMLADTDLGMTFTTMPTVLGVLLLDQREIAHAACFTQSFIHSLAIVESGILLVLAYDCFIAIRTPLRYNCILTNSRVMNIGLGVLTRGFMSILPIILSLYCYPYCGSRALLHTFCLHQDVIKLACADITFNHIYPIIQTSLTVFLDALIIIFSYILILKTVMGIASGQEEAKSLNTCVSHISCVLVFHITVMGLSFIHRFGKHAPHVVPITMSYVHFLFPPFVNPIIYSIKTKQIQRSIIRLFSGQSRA
In short: as §1

[10] = test system: O51B5 G5S I102T P160L
In short: as §1

[11] = test system: O51D1 I89V
O51D1 I89V, sequence (as listed by the source, stated change not applied): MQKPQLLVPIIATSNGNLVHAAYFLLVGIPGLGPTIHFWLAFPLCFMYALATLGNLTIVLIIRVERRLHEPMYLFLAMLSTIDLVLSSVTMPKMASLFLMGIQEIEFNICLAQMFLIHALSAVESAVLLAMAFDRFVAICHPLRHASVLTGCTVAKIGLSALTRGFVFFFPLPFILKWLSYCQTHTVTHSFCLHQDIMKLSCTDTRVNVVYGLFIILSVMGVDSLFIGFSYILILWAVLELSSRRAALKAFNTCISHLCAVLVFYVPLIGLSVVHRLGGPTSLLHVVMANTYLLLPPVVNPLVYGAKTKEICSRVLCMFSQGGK
In short: as §1

[12] = test system: O51F1
In short: as §1
Target sequence in this assay (as listed by the source): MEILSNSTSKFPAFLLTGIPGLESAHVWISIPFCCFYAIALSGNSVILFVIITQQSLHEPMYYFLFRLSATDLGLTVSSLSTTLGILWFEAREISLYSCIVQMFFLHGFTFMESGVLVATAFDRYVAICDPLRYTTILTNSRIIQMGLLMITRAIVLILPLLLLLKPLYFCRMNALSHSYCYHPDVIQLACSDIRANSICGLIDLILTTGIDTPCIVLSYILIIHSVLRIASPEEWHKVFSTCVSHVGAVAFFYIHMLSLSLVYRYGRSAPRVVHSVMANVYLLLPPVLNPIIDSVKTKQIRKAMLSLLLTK

[13] = test system: O51F1; remark: listed apart in the source
In short: as §1

[14] = test system: O51F2 Y341S
O51F2 Y341S, sequence (as listed by the source, stated change not applied): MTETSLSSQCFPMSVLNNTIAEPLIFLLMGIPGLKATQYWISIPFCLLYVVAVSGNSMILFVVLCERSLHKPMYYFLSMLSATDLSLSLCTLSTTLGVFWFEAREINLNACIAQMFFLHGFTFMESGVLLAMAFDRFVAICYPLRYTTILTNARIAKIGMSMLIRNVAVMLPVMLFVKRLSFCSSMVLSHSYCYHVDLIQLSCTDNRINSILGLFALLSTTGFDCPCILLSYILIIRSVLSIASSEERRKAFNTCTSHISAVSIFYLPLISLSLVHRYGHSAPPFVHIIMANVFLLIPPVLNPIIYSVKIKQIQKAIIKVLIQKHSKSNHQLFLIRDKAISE
In short: as §1

[15] = test system: O51G1
O51G1, sequence (as listed by the source): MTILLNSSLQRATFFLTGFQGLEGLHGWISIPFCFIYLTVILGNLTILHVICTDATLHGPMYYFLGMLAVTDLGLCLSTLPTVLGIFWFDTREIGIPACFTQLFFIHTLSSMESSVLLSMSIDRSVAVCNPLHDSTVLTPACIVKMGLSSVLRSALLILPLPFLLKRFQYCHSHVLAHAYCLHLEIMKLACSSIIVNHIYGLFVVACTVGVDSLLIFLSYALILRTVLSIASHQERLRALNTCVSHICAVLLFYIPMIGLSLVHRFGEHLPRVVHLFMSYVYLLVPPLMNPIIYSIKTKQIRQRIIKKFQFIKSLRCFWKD
In short: as §1

[16] = test system: O51I1 V164L
O51I1 V164L, sequence (as listed by the source, stated change not applied): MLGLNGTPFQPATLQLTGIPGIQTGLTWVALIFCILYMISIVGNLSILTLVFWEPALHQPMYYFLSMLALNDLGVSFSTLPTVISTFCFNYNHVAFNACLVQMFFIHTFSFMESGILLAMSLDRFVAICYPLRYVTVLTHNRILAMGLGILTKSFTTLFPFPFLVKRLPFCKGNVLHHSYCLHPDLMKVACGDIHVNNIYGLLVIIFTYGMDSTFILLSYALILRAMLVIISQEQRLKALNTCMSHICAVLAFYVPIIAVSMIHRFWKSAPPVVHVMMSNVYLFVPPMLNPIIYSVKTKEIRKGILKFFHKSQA
In short: as §1

[17] = test system: O51J1 R75H I202V
In short: as §1

[18] = test system: O51L1
In short: as §1
Target sequence in this assay (as listed by the source): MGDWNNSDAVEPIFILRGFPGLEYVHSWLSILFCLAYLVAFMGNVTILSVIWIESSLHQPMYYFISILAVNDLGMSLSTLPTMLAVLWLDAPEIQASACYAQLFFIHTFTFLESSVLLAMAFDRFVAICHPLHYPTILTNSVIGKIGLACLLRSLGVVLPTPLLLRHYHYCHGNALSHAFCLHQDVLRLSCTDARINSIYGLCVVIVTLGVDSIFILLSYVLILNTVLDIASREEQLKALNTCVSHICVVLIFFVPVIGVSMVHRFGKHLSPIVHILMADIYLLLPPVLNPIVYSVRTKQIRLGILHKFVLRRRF

[19] = test system: O51L1; remark: listed apart in the source
In short: as §1
Target sequence in this assay (as listed by the source): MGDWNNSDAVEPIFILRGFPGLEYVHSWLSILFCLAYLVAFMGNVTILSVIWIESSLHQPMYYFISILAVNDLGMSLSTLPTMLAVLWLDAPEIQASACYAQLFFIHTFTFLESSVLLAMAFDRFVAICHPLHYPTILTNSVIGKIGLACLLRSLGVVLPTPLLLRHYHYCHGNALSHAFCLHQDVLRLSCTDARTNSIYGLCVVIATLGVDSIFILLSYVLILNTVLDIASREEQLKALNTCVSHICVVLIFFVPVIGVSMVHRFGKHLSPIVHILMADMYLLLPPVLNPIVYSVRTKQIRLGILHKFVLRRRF

[20] = test system: O51T1
O51T1, sequence (as listed by the source): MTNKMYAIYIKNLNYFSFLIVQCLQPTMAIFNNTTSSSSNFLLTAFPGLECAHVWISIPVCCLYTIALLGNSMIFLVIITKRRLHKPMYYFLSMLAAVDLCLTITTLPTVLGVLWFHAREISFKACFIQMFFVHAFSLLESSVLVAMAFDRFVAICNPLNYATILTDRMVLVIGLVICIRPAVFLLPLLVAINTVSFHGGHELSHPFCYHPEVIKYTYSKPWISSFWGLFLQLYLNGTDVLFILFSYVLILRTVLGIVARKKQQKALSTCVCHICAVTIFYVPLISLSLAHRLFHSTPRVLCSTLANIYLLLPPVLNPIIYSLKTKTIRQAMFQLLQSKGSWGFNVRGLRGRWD
In short: as §1

Measured: odorant receptor agonist call

O4F15 A272T, sequence (as listed by the source, stated change not applied): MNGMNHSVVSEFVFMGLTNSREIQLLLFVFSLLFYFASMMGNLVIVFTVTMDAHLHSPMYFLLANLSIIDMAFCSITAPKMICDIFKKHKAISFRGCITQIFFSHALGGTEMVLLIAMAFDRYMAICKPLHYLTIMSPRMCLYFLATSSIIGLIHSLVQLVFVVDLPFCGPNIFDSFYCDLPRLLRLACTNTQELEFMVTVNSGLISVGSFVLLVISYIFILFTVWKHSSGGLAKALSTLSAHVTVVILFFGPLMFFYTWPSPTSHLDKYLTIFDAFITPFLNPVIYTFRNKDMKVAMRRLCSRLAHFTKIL

C=CCOC(=O)Cc1ccccc1
active: [18] | [19]
inactive: all other assays above
